eLon inh: inhibitors of E. coli Lon protease, primary screen, biochemical, fluorescence polarization; P0A9M0; purified E. coli Lon protease; inhibition, % at 7.94 µM; 360,000 compounds, 0.42% hits; AID 602123, 2011; in the data active means inhibition above about 13%, passing the limit was not always enough;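 further: 0% = enzyme with probe and DMSO and 100% = no enzyme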
TDP2 inh: human TDP2 enzyme inhibitors, primary screen, biochemical, epi absorbance, recombinant enzyme. inhibition, % at 12.8 µM. T5PNP hydrolysis, p-nitrophenol absorbance 415 nm. Tyrosyl-DNA phosphodiesterase 2 (Homo sapiens), O95551. 370,000 compounds, 0.34% hits. AID 720702, 2013;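 active means inhibition above the mean of all tested compounds plus 3 SD, set per campaign, cut at about 25% in these data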;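 further: 0% = DMSO with enzyme and 100% = buffer with substrate but no TDP2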
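Test system: human TDP2 enzyme; Input: 120 nM TDP2 per well; Buffer or medium: Mg2+-containing Tris-HCl buffer, pH 7.5; Reagent: 5 mM T5PNP; Dosing: 12.8 µM single point, 1% DMSO; Incubation: reaction 2 h, 37 °C; Detection: p-Nitrophenol epi absorbance; Read-out: % inhibition relative to enzyme-containing and enzyme-free wells; Replicates: single well per compound.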
GSTO1 inh: inhibitors of recombinant GSTO1, primary screen, counter-screen for RBBP9 inhibitor project, biochemical, fluorescence polarization | Glutathione S-transferase omega-1 (Homo sapiens), P78417 | activity-based probe fluorescence polarization | inhibition, % at 5.96 µM | 300,000 compounds, 1.1% hits;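 active means inhibition above the campaign mean inhibition plus 3 SD, cut at about 35% in these data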;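 further: 0% = GSTO1-1 with DMSO and 100% = wells lacking GSTO1-1 enzyme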
Target sequence (P78417 whole entry, looked up): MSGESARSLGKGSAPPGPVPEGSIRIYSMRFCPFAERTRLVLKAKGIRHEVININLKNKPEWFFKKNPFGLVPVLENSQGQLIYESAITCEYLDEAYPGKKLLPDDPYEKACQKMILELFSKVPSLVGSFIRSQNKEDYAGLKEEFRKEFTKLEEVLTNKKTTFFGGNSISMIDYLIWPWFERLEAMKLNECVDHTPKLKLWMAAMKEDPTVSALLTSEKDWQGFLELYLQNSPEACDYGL
PAD4 inh: human PAD4 inhibitors, primary screen, biochemical, fluorescence polarization, 1536-well format | inhibition, % at 6.36 µM | 330,000 compounds, 0.41% hits | recombinant PAD4, RCA probe fluorescence polarization;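 active means percent inhibition above a cutoff equal to the mean of all tested compounds plus 3 SD, cut at about 15% in these data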;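 further: 0% = PAD4 with RCA probe and DMSO and 100% = probe without PAD4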
PRMT1 inh: PRMT1 methyltransferase inhibitors, primary screen, biochemical, fluorescence polarization | Protein arginine N-methyltransferase 1 (Homo sapiens), Q99873 | recombinant PRMT1, activity-based probe fluorescence polarization | inhibition, % at 2.79 µM | 370,000 compounds, 1.3% hits | AID 652257, 2013;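 active means inhibition above about 21% made by adding two undisclosed values, limit read from the data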
Target sequence (Q99873 whole entry, looked up): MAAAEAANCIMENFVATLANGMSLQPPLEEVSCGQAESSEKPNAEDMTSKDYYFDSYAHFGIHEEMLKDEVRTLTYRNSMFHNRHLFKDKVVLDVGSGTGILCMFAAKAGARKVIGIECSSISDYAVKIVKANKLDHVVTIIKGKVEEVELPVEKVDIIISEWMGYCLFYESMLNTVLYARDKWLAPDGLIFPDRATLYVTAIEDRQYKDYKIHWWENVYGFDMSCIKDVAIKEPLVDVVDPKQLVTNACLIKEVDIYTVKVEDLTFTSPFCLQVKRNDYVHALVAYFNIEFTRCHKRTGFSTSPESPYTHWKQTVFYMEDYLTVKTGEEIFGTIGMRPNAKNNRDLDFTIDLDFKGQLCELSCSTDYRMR
GSTO1 confirm: GSTO1 inhibitor hit confirmation, counter-screen for RBBP9 inhibitor project, biochemical, fluorescence polarization, triplicate. shares compounds with GSTO1 inh. recombinant GSTO1, probe fluorescence polarization. inhibition, % at 5.96 µM. 2,400 compounds, 54% hits;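 active means inhibition above the primary screen's cutoff, its mean inhibition plus 3 SD, cut at about 35% in these data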;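 further: loss of polarization as inhibitors block binding of rhodamine sulfonate ester activity probe; 0% = GSTO1 with DMSO and 100% = wells lacking GSTO1 enzyme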
* hit, by the source's call; . = not tested or not shown. An excerpt weighted towards active compounds, which were near 2.5% of everything screened.

SMILES	eLon inh	TDP2 inh	GSTO1 inh	PAD4 inh	PRMT1 inh	others
Cn1c(O)c(C2=NN(C(=O)CCl)C(c3ccccc3)C2)c(=O)n(C)c1=O (stereo not drawn)	10.0	11.9	101.7*	3.5	-1.1	GSTO1 confirm=98.0*
COc1ccc(Cn2c(N)c(C(=O)NCc3ccco3)c3nc4ccccc4nc32)cc1OC	-29.3	-7.3	52.7*	-3.9	7.0
O=C1CN(C(=O)COC(=O)Cc2ccccc2)c2ccccc2N1	-5.1	7.5	34.9*	-2.7	-4.0
COC(=O)C1=C(c2cccc(OCc3ccccc3)c2)C[C@@H]2CC[C@H]1N2C(=O)NCc1cccc(C(F)(F)F)c1	0.1	-1.1	.	0.3	0.3
COc1ccc(CC2=NCCc3cc(OC)c(OC)cc32)cc1OC	-3.4	30.6*	.	.	-1.4
CC1=C(C(=O)O)N2C(=O)[C@@H](NC(=O)CCCC(=O)O)[C@H]2SC1	7.2	-5.1	2.5	-2.9	23.3*
CN1C[C@H](CO)C[C@@H]2c3cccc4[nH]cc(c34)C[C@H]21	2.8	11.1	13.7	-3.0	7.1
Oc1c(Cl)cccc1Cc1cc(Cl)cc(Cl)c1O	-1.9	-4.7	.	.	-2.3
CC(C)CN(CC(C)C)c1ccc(C=C2C(=O)NC(=S)NC2=O)cc1[N+](=O)[O-]	3.7	0.5	41.6*	-4.8	16.6	GSTO1 confirm=26.5
COC(=O)C1=C(c2cccc(OC)c2OC)C[C@@H]2CC[C@H]1N2C(=O)NCc1ccccc1	2.3	6.3	2.5	1.5	-2.8
CN1C(=O)C(=Cc2ccccc2Oc2ccc(Cl)cc2)C(=O)N(C)C1=O	15.4	8.8	10.7	-3.0	21.5*
c1cncc(C2Nc3cccc4cccc(c34)N2)c1	11.1	0.9	64.4*	-7.4	12.1
Nc1c(C(=O)NCC2CCCO2)c2nc3ccccc3nc2n1Cc1ccco1 (stereo not drawn)	-40.5	-6.3	16.4	-9.9	13.5
Cc1ncoc1C(=O)NCC1=C(c2ccc(S(C)(=O)=O)cc2)C[C@@H]2CC[C@H]1N2CCOc1ccccc1	-8.7	-0.2	.	.	-4.0
CC(C)C(C(=O)NC(C)(C)C)N1C(=O)CN=C(c2ccccc2)c2ccccc21 (stereo not drawn)	.	-4.1	.	.	1.4
O=S(=O)(c1ccc(Cl)cc1)N1Cc2ccc(Br)cc2-n2nncc2C1	.	6.3	.	.	4.4
CC[C@H](C)/C=C(C)/C=C/C1=CC2=C(Cl)C(=O)[C@@](C)(OC(C)=O)C(=O)C2=CO1	.	.	35.8*	9.2	.
Cc1cccc(N2C(=O)/C(=C/c3ccc(CN(CCC#N)S(C)(=O)=O)o3)C(=O)NC2=S)c1	-18.6	-8.0	5.3	-13.7	41.1*
COCCCNC(=O)c1c(N)n(Cc2ccco2)c2nc3ccccc3nc12	-12.7	0.8	4.5	-10.2	20.4
O=C(c1ccccc1)N1Cc2cc(Br)ccc2-n2nncc2C1	.	0.8	.	.	-1.4
C=C1[C@@H](C)C2[C@H](Cc3ccccc3)NC(=O)[C@]23[C@H](OC(C)=O)/C=C/[C@@](C)(O)C(=O)[C@@H](C)C/C=C/[C@H]3[C@@H]1O (stereo partly drawn)	.	-8.8	.	.	-6.4
CN(C)C1C(=O)C(C(N)=O)=C(O)C2(O)C(=O)C3=C(O)c4c(O)cccc4C(C)(O)C3C(O)C12 (stereo not drawn)	2.5	11.1	68.4*	-3.3	48.5*	GSTO1 confirm=41.9*
COc1ccc(/C=C2\C(=O)NC(=S)N(C)C2=O)cc1C	0.6	-2.2	11.5	-0.8	44.9*
CN1/C(=C\C=Nc2ccccc2)C(C)(C)c2ccccc21	-9.5	-1.7	-9.1	-51.5	3.5
Cc1ccc2c(c1)C1CN(C)CCC1N2C(=O)c1cn(-c2ccccc2)nc1-c1ccccc1 (stereo not drawn)	-4.5	-12.3	-0.9	-6.9	-3.9
SMILES	eLon inh	TDP2 inh	GSTO1 inh	PAD4 inh	PRMT1 inh	others
C/C(CC(c1ccccc1)c1c(O)c2ccccc2oc1=O)=N\Nc1ccc([N+](=O)[O-])cc1[N+](=O)[O-] (stereo not drawn)	1.6	-4.9	37.3*	-9.8	5.8
COc1cc(C2c3cc4c(cc3CC3COC(=O)C32)OCO4)cc(OC)c1OC (stereo not drawn)	4.5	3.9	.	-1.5	22.0*
O=C1C(=O)c2cccc3cccc1c23	-3.0	6.4	37.6*	-6.7	0.4
CC(C)(C)n1nnnc1C(CCc1ccccc1)N1CCC2(CC1)C(=O)NCN2c1ccccc1 (stereo not drawn)	4.8	-3.3	.	.	-2.8
CCOC(=O)c1c(N)n(CCCOC(=O)c2ccco2)c2nc3ccccc3nc12	3.5	5.8	33.0	-2.5	-2.2
CSc1ncc(/C=C2/C(=O)NC(=O)N(C)C2=O)cn1	8.3	4.4	-5.7	-4.9	8.9
O=C(NCCN1CCC2(CC1)C(=O)NCN2c1cccc(F)c1)c1ccc2ccccc2c1	-2.9	-6.3	.	.	-2.5
CN1c2ccc(Br)cc2[C@@H]2NCC[C@@H]2[C@@H]1CO	.	-7.3	.	.	-0.7
Cc1cc(N2CCCC2)ccc1C=C(C#N)C#N	-25.4	-4.0	6.0	0.7	3.0
CCCCN1CCN(C(=O)COc2cc(=O)n(C)c3ccccc23)CC1	.	-0.5	.	.	-0.7
CC1CCN(C(CC(=O)c2ccccc2)C(=O)c2ccccc2)CC1 (stereo not drawn)	-10.7	-12.2	.	.	72.2*
Nc1c(C(=O)NC2CCCC2)c2nc3ccccc3nc2n1CC1CCCO1 (stereo not drawn)	-6.7	5.7	65.8*	18.7*	-0.7
CC(C)C[C@H]1C(=O)N2CCC[C@H]2[C@]2(O)O[C@](NC(=O)[C@@H]3C=C4c5cccc6[nH]cc(c56)C[C@H]4N(C)C3)(C(C)C)C(=O)N12	92.1	.	51.4*	6.8	.	GSTO1 confirm=5.5
CC(NC(=O)OC1CC2CCC1(C)C2(C)C)P(=O)(Oc1ccccc1)Oc1ccccc1 (stereo not drawn)	.	6.9	.	.	-2.2
CN1/C(=C\C=C\C2=[N+](C)c3ccc4ccccc4c3C2(C)C)C(C)(C)c2ccccc21	.	.	-123.9	119.4*	.
COC(=O)C1=C(C(=O)OC)SC2(S1)C(C(=O)OC)=C(C(=O)OC)Sc1c2ssc1=O	-19.3	-6.6	.	.	105.1*
COP(=O)(CC(=O)O)c1ccccc1 (stereo not drawn)	-10.5	2.5	6.2	2.7	1.1
CCn1c(O)c(C=Nc2cc(Cl)ccc2Cl)c(=O)n(CC)c1=O	-1.0	-0.7	3.7	-5.9	21.8*
CN1C(=O)C(Cc2ccc3c(c2)OCO3)C(=O)N(C)C1=O	.	.	41.2*	-2.0	.
CCCCCn1c(NC(=O)c2ccco2)c(C(=O)OCC)c2nc3ccccc3nc21	-3.4	.	73.6*	7.2	.
Cc1ccc2c(C)c3ccc4ccccc4c3c[n+]2c1	-5.2	-5.5	.	.	1.8
